Source: ChEMBL document CHEMBL1134334, “3-Aryl[1,2,4]triazino[4,3-a]benzimidazol-4(10H)-ones: a new class of selective A1 adenosine receptor antagonists” (J Med Chem, 2001)

Columns and labels:
[1] = target: T1, Adenosine receptor A1 (Bos taurus, UniProt P28190); assay: Displacement of [3H]CHA from adenosine A1 receptors was determined in bovine cortical membranes; type: cell membranes
T1 sequence (P28190 whole entry): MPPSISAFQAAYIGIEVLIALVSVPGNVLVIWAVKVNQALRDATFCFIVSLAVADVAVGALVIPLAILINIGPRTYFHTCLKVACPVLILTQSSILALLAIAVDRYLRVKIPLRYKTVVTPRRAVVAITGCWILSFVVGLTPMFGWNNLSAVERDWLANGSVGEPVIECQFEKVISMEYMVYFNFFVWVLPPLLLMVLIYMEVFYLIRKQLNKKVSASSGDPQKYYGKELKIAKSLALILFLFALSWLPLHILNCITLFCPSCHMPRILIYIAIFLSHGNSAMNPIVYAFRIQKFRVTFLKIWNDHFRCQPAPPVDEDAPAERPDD
Outline: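 A1 affinity measured by displacement of [3H]CHA (31 Ci/mmol) from bovine cortical membranes. Compounds in DMSO, final ≤2%. At least six concentrations spanning 3 orders of magnitude were used. Ki is the mean ± SEM of four separate assays, each run in triplicate.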

[2] = target: Adenosine receptor A2a (Bos taurus); assay: Displacement of [3H]-CGS- 21680 from adenosine A2a receptor of bovine striatal membrane
[3] = target: T1, Adenosine receptor A1; assay: Intrinsic activity towards Adenosine A1 receptor as displacement of [3H]DPCPX from bovine cortical membranes without GTP
Outline: (§1)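 A1 binding in bovine cortical membranes with [3H]DPCPX as radioligand. Run with 1 mM GTP and without GTP, and the GTP shift was taken from comparing the two conditions. Compounds in DMSO, final ≤2%.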

[4] = tested on: Adenosine receptor A3 (Bos taurus); assay: Displacement of [125 I]AB-MECA from adenosine A3 receptor in bovine cortical membranes at 1 uM
[5] = tested on: Adenosine receptor A2a (Bos taurus); assay: Displacement of [3H]-CGS- 21680 from adenosine A2a receptor in bovine striatal membrane at 10 uM.; details: Striatum
[6] = target: T1, Adenosine receptor A1; assay: Intrinsic activity towards Adenosine A1 receptor as displacement of [3H]DPCPX from bovine cortical membranes with 1 mM GTP; outline: as §1
[7] = target: T2, Adenosine receptor A1 (Bos taurus) (UniProt P28190); assay: GTP shift for Adenosine A1 receptor; type: functional; outline: as §1
T2 sequence (whole entry): T1 sequence (P28190 whole entry)

[8] = target: T2, Adenosine receptor A1 (Bos taurus); assay: Displacement of [3H]CHA from adenosine A1 receptor in bovine cortical membrane at 10 uM; type: cell membranes
Outline: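 Competition against [3H]CHA (31 Ci/mmol) for A1 sites in bovine cortical membranes. Compounds dissolved in DMSO, final DMSO ≤2%.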

[9] = target: T1, Adenosine receptor A1; assay: Intrinsic activity towards Adenosine A1 receptor using [3H]DPCPX from bovine cortical membranes without GTP; outline: as §1

Compound: O=c1c(-c2ccco2)nnc2n(Cc3ccccc3)c3ccccc3n12
- Ki [1]: 990 nM
- Ki [2]: 1240 nM

Compound: Oc1ccc(-c2nnc3nc4ccccc4n3c2O)cc1O
- Ki [1]: 470 nM
- Ki [2]: 3500 nM

Compound: O=c1c(-c2ccco2)nnc2n(-c3ccccc3)c3ccccc3n12
- Ki [1]: 315 nM

Compound: Cn1c2ccccc2n2c(=O)c(-c3ccccc3)nnc12
- Ki [3]: 93.1 nM
- Ki [1]: 63 nM
- inhibition [4]: 0%
- inhibition [5]: 25%
- Ki [6]: 119 nM
- GTP shift [7]: 1.3

Compound: Cc1nnc2n(C)c3ccccc3n2c1=O
- inhibition [8]: 46%
- inhibition [5]: 0%

Compound: O=c1c(-c2ccccc2)nnc2n(-c3ccccc3)c3ccccc3n12
- Ki [3]: 24.7 nM
- Ki [1]: 18 nM
- Ki [6]: 25 nM

Compound: Oc1c(-c2cccs2)nnc2nc3ccccc3n12
- Ki [1]: 293 nM

Compound: Cn1c2ccccc2n2c(=O)c(-c3ccc(O)cc3)nnc12
- Ki [1]: 206 nM
- inhibition [5]: 43%

Compound: COc1ccc(-c2nnc3nc4ccccc4n3c2O)cc1
- inhibition [8]: 30%
- inhibition [5]: 16%

Compound: Oc1c(-c2ccco2)nnc2nc3ccccc3n12
- Ki [1]: 261 nM

Compound: Oc1c(-c2ccc(Cl)cc2)nnc2nc3ccccc3n12
- inhibition [8]: 44%
- inhibition [5]: 8%

Compound: Oc1c(-c2ccsc2)nnc2nc3ccccc3n12
- Ki [1]: 119 nM
- Ki [2]: 5000 nM

Compound: Cn1c2ccccc2n2c(=O)c(-c3cccs3)nnc12
- Ki [1]: 233 nM
- inhibition [5]: 19%

Compound: COc1ccc(-c2nnc3nc4ccccc4n3c2O)cc1OC
- Ki [1]: 1780 nM
- inhibition [5]: 35%

Compound: Cn1c2ccccc2n2c(=O)c(-c3ccsc3)nnc12
- Ki [1]: 78 nM
- inhibition [5]: 55%

Compound: Oc1cnnc2nc3ccccc3n12
- inhibition [8]: 34%
- inhibition [5]: 0%

Compound: Cn1c2ccccc2n2c(=O)c(-c3ccc(Cl)cc3)nnc12
- inhibition [8]: 66%
- inhibition [5]: 0%

Compound: O=c1c(-c2ccc(O)cc2)nnc2n(Cc3ccccc3)c3ccccc3n12
- Ki [1]: 344 nM

Compound: Cn1c2ccccc2n2c(=O)cnnc12
- inhibition [8]: 0%
- inhibition [5]: 8%

Compound: O=c1c(-c2ccccc2)nnc2n(Cc3ccccc3)c3ccccc3n12
- Ki [3]: 240 nM
- Ki [1]: 274 nM
- Ki [6]: 184 nM

Compound: Oc1c(-c2ccccc2)nnc2nc3ccccc3n12
- Ki [9]: 141 nM
- Ki [1]: 85 nM
- Ki [6]: 197 nM

Compound: Oc1ccc(-c2nnc3nc4ccccc4n3c2O)cc1
- Ki [1]: 249 nM

Compound: COc1ccc(-c2nnc3n(C)c4ccccc4n3c2=O)cc1OC
- inhibition [8]: 24%
- inhibition [5]: 18%

Compound: O=c1c(-c2ccsc2)nnc2n(Cc3ccccc3)c3ccccc3n12
- Ki [1]: 446 nM
- inhibition [5]: 60%

Compound: C[C@H](Cc1ccccc1)Nc1ncnc2c1ncn2[C@@H]1O[C@H](CO)[C@@H](O)[C@H]1O [(R)-PIA]
- Ki [3]: 4.2 nM
- Ki [6]: 19.9 nM

Compound: Cn1c2ccccc2n2c(=O)c(-c3ccc(O)c(O)c3)nnc12
- Ki [1]: 459 nM

Compound: COc1ccc(-c2nnc3n(C)c4ccccc4n3c2=O)cc1
- Ki [1]: 2050 nM
- inhibition [5]: 7%

Compound: Cc1nnc2nc3ccccc3n2c1O
- Ki [1]: 3900 nM
- inhibition [5]: 39%

Compound: Cn1c2ccccc2n2c(=O)c(-c3ccco3)nnc12
- Ki [1]: 813 nM
- Ki [2]: 6300 nM
